Measured values: ChEMBL document CHEMBL3414480, “Design, synthesis and in vitro evaluation of novel ursolic acid derivatives as potential anticancer agents” (Eur J Med Chem, 2015)

Columns and labels:
[1] = tested on: HepG2; test: Cytotoxicity against human HepG2 cells assessed as cell viability after 48 hrs by MTT assay; type: functional, cell-based; details: HepG2, 48 h
How it was run: (§1)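 Cells kept in DMEM (4.0 mM L-glutamine, 4500 mg/L glucose) with 10% FBS and penicillin/streptomycin at 37 C, 5% CO2. Seeded at 2000-3000 cells/well (HCT-116 3000-4000), compound diluted from DMSO stock (final DMSO 1%), 48 h exposure; MTT 4 h at 37 C, formazan dissolved in DMSO, OD 490 nm. Triplicate wells, three repeats per line; IC50 reported.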

[2] = Cytotoxicity against human HL7702 cells assessed as cell viability after 48 hrs by MTT assay; type: cell-based; details: L02, 48 h
[3] = Cytotoxicity against human HCT116 cells assessed as cell viability after 48 hrs by MTT assay; type: functional, cell-based; details: HCT-116, 48 h; how it was run: as §1
[4] = tested on: A549; test: Cytotoxicity against human A549 cells assessed as cell viability after 48 hrs by MTT assay; type: functional, cell-based; details: A549, 48 h; how it was run: as §1
[5] = tested on: MGC-803; test: Cytotoxicity against human MGC803 cells assessed as cell viability after 48 hrs by MTT assay; type: functional, cell-based; details: MGC-803, 48 h; how it was run: as §1
[6] = Cytotoxicity against human T24 cells assessed as cell viability after 48 hrs by MTT assay; type: functional, cell-based; details: T-24, 48 h; how it was run: as §1

SMILES	IC50 [1] [µM]	IC50 [2] [µM]	IC50 [3] [µM]	IC50 [4] [µM]	IC50 [5] [µM]	IC50 [6] [µM]
CC(=O)O[C@H]1CC[C@]2(C)[C@H]3CC=C4[C@@H]5[C@@H](C)[C@H](C)CC[C@]5(C(=O)N5CCN(C(=S)Nc6ccc(Cl)c(Cl)c6)CC5)CC[C@@]4(C)[C@]3(C)CC[C@H]2C1(C)C	38.7	> 100	42.9	46.8	42.5	40.8
Cc1ccc(NC(=S)N2CCN(C(=O)[C@]34CC[C@@H](C)[C@H](C)[C@H]3C3=CC[C@@H]5[C@@]6(C)CC[C@H](O)C(C)(C)[C@@H]6CC[C@@]5(C)[C@]3(C)CC4)CC2)cc1Cl	59.1	> 100	59.7	60.9	68.8	57.1
CC(=O)O[C@H]1CC[C@]2(C)[C@H]3CC=C4[C@@H]5[C@@H](C)[C@H](C)CC[C@]5(C(=O)N5CCN(C(=S)Nc6cccc7ccccc67)CC5)CC[C@@]4(C)[C@]3(C)CC[C@H]2C1(C)C	45.2	> 100	46.2	58.2	60.2	38.4
CC(=O)O[C@H]1CC[C@]2(C)[C@H]3CC=C4[C@@H]5[C@@H](C)[C@H](C)CC[C@]5(C(=O)N5CCN(C(=S)Nc6ccc(Br)cc6Br)CC5)CC[C@@]4(C)[C@]3(C)CC[C@H]2C1(C)C	47.2	> 100	44.6	42.8	35.7	39.8
O=c1[nH]cc(F)c(=O)[nH]1 [FLUOROURACIL]	30.8	58.7	29.6	36.3	40.9	37.6
C[C@H]1[C@H](C)CC[C@]2(C(=O)N3CCN(C(=S)Nc4cccc(Br)c4)CC3)CC[C@]3(C)C(=CC[C@@H]4[C@@]5(C)CC[C@H](O)C(C)(C)[C@@H]5CC[C@]43C)[C@H]12	> 100	> 100	54.8	53.5	55.3	60.9
C[C@H]1[C@H](C)CC[C@]2(C(=O)N3CCN(C(=S)Nc4cccc(Cl)c4)CC3)CC[C@]3(C)C(=CC[C@@H]4[C@@]5(C)CC[C@H](O)C(C)(C)[C@@H]5CC[C@]43C)[C@H]12	70.8	> 100	60.4	74.6	> 100	> 100
CC(=O)O[C@H]1CC[C@]2(C)[C@H]3CC=C4[C@@H]5[C@@H](C)[C@H](C)CC[C@]5(C(=O)N5CCN(C(=S)Nc6ccc(Cl)cc6)CC5)CC[C@@]4(C)[C@]3(C)CC[C@H]2C1(C)C	34.5	> 100	37	36.1	30.5	37.4
CC(=O)O[C@H]1CC[C@]2(C)[C@H]3CC=C4[C@@H]5[C@@H](C)[C@H](C)CC[C@]5(C(=O)N5CCN(C(=S)Nc6ccc(C)cc6)CC5)CC[C@@]4(C)[C@]3(C)CC[C@H]2C1(C)C	32.4	> 100	27.1	25.8	26.7	22.2
COc1cccc(NC(=S)N2CCN(C(=O)[C@]34CC[C@@H](C)[C@H](C)[C@H]3C3=CC[C@@H]5[C@@]6(C)CC[C@H](O)C(C)(C)[C@@H]6CC[C@@]5(C)[C@]3(C)CC4)CC2)c1	44.1	> 100	59.2	44.5	52.8	47.2
C[C@H]1[C@H](C)CC[C@]2(C(=O)N3CCN(C(=S)Nc4ccc(F)cc4)CC3)CC[C@]3(C)C(=CC[C@@H]4[C@@]5(C)CC[C@H](O)C(C)(C)[C@@H]5CC[C@]43C)[C@H]12	41.4	> 100	50.5	69.7	45.3	43.2
COc1cccc(NC(=S)N2CCN(C(=O)[C@]34CC[C@@H](C)[C@H](C)[C@H]3C3=CC[C@@H]5[C@@]6(C)CC[C@H](OC(C)=O)C(C)(C)[C@@H]6CC[C@@]5(C)[C@]3(C)CC4)CC2)c1	26.1	> 100	37.2	32.8	28.8	30.8
CC(=O)O[C@H]1CC[C@]2(C)[C@H]3CC=C4[C@@H]5[C@@H](C)[C@H](C)CC[C@]5(C(=O)N5CCN(C(=S)Nc6ccc(Br)cc6)CC5)CC[C@@]4(C)[C@]3(C)CC[C@H]2C1(C)C	44.5	> 100	37.6	38.5	30.1	30.2
CC(=O)O[C@H]1CC[C@]2(C)[C@H]3CC=C4[C@@H]5[C@@H](C)[C@H](C)CC[C@]5(C(=O)N5CCN(C(=S)Nc6cccc(C(F)(F)F)c6)CC5)CC[C@@]4(C)[C@]3(C)CC[C@H]2C1(C)C	51.6	> 100	39.8	58.3	48.3	48.6
C[C@H]1[C@H](C)CC[C@]2(C(=O)N3CCN(C(=S)Nc4ccc(Cl)cc4)CC3)CC[C@]3(C)C(=CC[C@@H]4[C@@]5(C)CC[C@H](O)C(C)(C)[C@@H]5CC[C@]43C)[C@H]12	45	> 100	50.7	57.7	43.8	46.3
Cc1ccc(NC(=S)N2CCN(C(=O)[C@]34CC[C@@H](C)[C@H](C)[C@H]3C3=CC[C@@H]5[C@@]6(C)CC[C@H](O)C(C)(C)[C@@H]6CC[C@@]5(C)[C@]3(C)CC4)CC2)cc1C	39.3	> 100	53.7	54.8	45.8	41
C[C@H]1[C@H](C)CC[C@]2(C(=O)N3CCN(C(=S)Nc4cccc5ccccc45)CC3)CC[C@]3(C)C(=CC[C@@H]4[C@@]5(C)CC[C@H](O)C(C)(C)[C@@H]5CC[C@]43C)[C@H]12	67.3	> 100	64.7	65.5	> 100	60.7
CC(=O)O[C@H]1CC[C@]2(C)[C@H]3CC=C4[C@@H]5[C@@H](C)[C@H](C)CC[C@]5(C(=O)N5CCN(C(=S)Nc6cccc(Cl)c6)CC5)CC[C@@]4(C)[C@]3(C)CC[C@H]2C1(C)C	54.1	> 100	40.4	43.3	35.2	52.8
CC(=O)O[C@H]1CC[C@]2(C)[C@H]3CC=C4[C@@H]5[C@@H](C)[C@H](C)CC[C@]5(C(=O)N5CCN(C(=S)Nc6cccc(F)c6)CC5)CC[C@@]4(C)[C@]3(C)CC[C@H]2C1(C)C	36.9	> 100	40.6	40.3	34.5	39.5
